Converted amounts (≈) assume the structure as drawn. The source made the active and inactive calls.
Columns and labels:
[1] = system: Enterococcus faecium; test: Antibacterial activity against vancomycin-resistant Enterococcus faecium ATCC HM-968 assessed as ratio of MIC after and before 3 serial passages measured after 18 hrs by broth microdillution method; assay type: functional
Outline: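 Multi-step resistance selection: 0.5 McFarland suspension diluted 1:300 in BHI to a starting 1 × 10^5 CFU/mL. Broth microdilution MIC repeated for 14 passages over two weeks, each reseeded at ~5 × 10^5 CFU/mL from the sub-inhibitory well of the previous passage. Serial dilutions in triplicate, 37 °C for at least 18 h, MIC read visually. Resistance defined as a >4-fold MIC rise.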

[2] = system: Enterococcus faecalis; test: Bactericidal activity against Enterococcus faecalis clinical isolates after 18 to 22 hrs by broth microdilution method; assay type: functional
Outline: (§1)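 MBC determined after the broth microdilution MIC. 5 μL aliquots plated onto TSA (E. faecalis) or BHI agar (E. faecium) and incubated at 37 °C for 18–22 h. MBC is the concentration giving >99% reduction in cell count, reported as MBC50.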

[3] = system: Escherichia coli; test: Antibacterial activity against Escherichia coli 1411 harboring delta-acrAB after 18 to 22 hrs in absence of colistin by broth microdilution method; assay type: functional
[4] = system: Enterococcus faecalis; test: Bactericidal activity against vancomycin-resistant Enterococcus faecalis clinical isolates after 18 to 22 hrs by broth microdilution method; assay type: functional
Outline: (§2)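 MBC follows the broth microdilution MIC. 5 μL aliquots spotted onto TSA (E. faecalis) or BHI agar (E. faecium), incubated 37 °C for 18–22 h. MBC is the concentration giving >99% reduction in bacterial count. MBC50 is the value for 50% of isolates.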

[5] = system: Enterococcus faecium; test: Antibacterial activity against Enterococcus faecium clinical isolates after 18 to 22 hrs by broth microdilution method; assay type: functional
Outline: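 Enterococcus faecium grown in BHI. MIC by CLSI broth microdilution, 37 °C for 18–22 h. Lowest concentration with no visible growth taken as MIC, reported as MIC50 across the isolates.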

[6] = system: Caenorhabditis elegans; test: Toxicity in Caenorhabditis elegans AU37 assessed as worm survival at 20 ug/ml after 24 hrs by microscopic analysis; details: caenorhabditis elegans, 24 h
Outline: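 Adult C. elegans AU37, 15–20 per well, exposed in triplicate to 10 or 20 μg/mL, with sterile water as negative control. Viability checked by microscopy. Result reported as percent viable worms after 24 h exposure.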

[7] = system: Enterococcus faecium; test: Ratio of MBC50 to MIC50 for Enterococcus faecium clinical isolates; assay type: functional
Outline: (§3)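 MIC by CLSI broth microdilution in TSB (E. faecalis) or BHI (E. faecium), 37 °C for 18–22 h, taken as the lowest concentration without visible growth. For MBC, 5 μL aliquots were spotted onto TSA (E. faecalis) or BHI agar (E. faecium) and incubated 37 °C for 18–22 h; MBC is the concentration giving >99% drop in count. MIC50/MBC50 cover 50% of isolates.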

[8] = system: Enterococcus faecium; test: Antibacterial activity against vancomycin-resistant Enterococcus faecium ATCC 700221 after 18 to 22 hrs in absence of colistin by broth microdilution method; assay type: functional
[9] = system: Enterococcus faecium; test: Bactericidal activity against Enterococcus faecium after 18 to 22 hrs by broth microdilution method; assay type: functional; outline: as §1
[10] = system: Enterococcus faecium; test: Bactericidal activity against Vancomycin-resistant Enterococcus faecium clinical isolates after 18 to 22 hrs by broth microdilution method; assay type: functional; outline: as §2
[11] = system: Enterococcus faecalis; test: Antibacterial activity against vancomycin-resistant Enterococcus faecalis ATCC 51299 after 14 serial passages measured after 18 hrs by broth microdillution method; assay type: functional
Outline: (§4)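 Multi-step selection over 14 passages in two weeks. McFarland 0.5 inoculum diluted 1:300 in TSB (E. faecalis) or BHI (E. faecium) to 1 × 10^5 CFU/mL. Each passage reinoculated at ~5 × 10^5 CFU/mL from the sub-inhibitory well of the previous plate. Compounds serially diluted in triplicate, incubated ≥18 h at 37 °C, MIC read visually. Resistance defined as >4-fold MIC rise.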

[12] = system: Enterococcus faecalis; test: Ratio of MBC50 to MIC50 for Enterococcus faecalis clinical isolates; assay type: functional; outline: as §3
[13] = system: Enterococcus faecium; test: Bacteriostatic activity against vancomycin-resistant Enterococcus faecium ATCC 700221 assessed as reduction in CFU at 4 times MIC after 24 hrs; assay type: functional
Outline: (§5)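 Late-log cells diluted to ~5 × 10^6 CFU/mL and exposed in triplicate to 4 × MIC, in TSB (E. faecalis HM-201) or BHI (E. faecium ATCC 700221) at 37 °C. Sampled at 0, 2, 4, 6, 8, 10, 12 and 24 h, diluted serially in PBS and plated on TSA or BHI agar. CFU/mL counted after 18–22 h. DMSO served as negative control.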

[14] = system: Enterococcus faecalis; test: Bacteriostatic activity against vancomycin-resistant Enterococcus faecalis HM-201 assessed as reduction in CFU at 4 times MIC after 24 hrs; assay type: functional; outline: as §5
[15] = system: Escherichia coli; test: Antibacterial activity against Escherichia coli 1411 after 18 to 22 hrs in absence of colistin by broth microdilution method; assay type: functional
Outline: (§6)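 Broth microdilution per CLSI guidelines. Gram-negatives grown in TSB. Each strain tested alone and again with colistin at ¼ × MIC to permeabilize the outer membrane. Plates incubated at 37 °C for 18–22 h. MIC read as the lowest concentration showing no visible growth.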

[16] = system: Enterococcus faecium; test: Ratio of MBC50 to MIC50 for vancomycin-resistant Enterococcus faecium ATCC 700221; assay type: functional
[17] = system: Enterococcus faecium; test: Bactericidal activity against vancomycin-resistant Enterococcus faecium ATCC 700221 at 4 times MIC after 2 hrs by time-kill assay; assay type: functional; outline: as §5
[18] = system: Enterococcus faecalis; test: Synergistic antimicrobial activity against Enterococcus faecalis ATCC 49532 after 20 hrs in presence of ciprofloxacin by checkerboard assay; assay type: functional
Outline: (§7)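 Checkerboard in TSB with a starting inoculum of 1×10^5 CFU/mL. Compound and antibiotic diluted from 2× or 4× MIC along perpendicular axes. Incubated 20 h at 37 °C. ΣFIC calculated: ≤0.5 synergy, >0.5 to <2 additive, 2–4 indifference, >4 antagonism.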

[19] = system: Klebsiella pneumoniae; test: Antibacterial activity against Klebsiella pneumoniae BAA-1706 after 18 to 22 hrs in absence of colistin by broth microdilution method; assay type: functional
[20] = system: HRT-18 cell line; test: Cytotoxicity against human HRT18 cells assessed as reduction in cell viability up to 40 ug/ml after 2 hrs by MTS assay; assay type: cell-based; details: hrt-18, 2 h
Outline: (§8)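 HRT-18 cells maintained in RPMI-1640 with 10% fetal horse serum at 37 °C, 5% CO2. Exposed to 5, 10, 20 or 40 μg/mL for 2 or 24 h, then MTS added and absorbance read at 490 nm. Viability expressed relative to untreated cells, n ≥ 3, one-way ANOVA with Dunnett's test.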

[21] = system: Acinetobacter baumannii; test: Antibacterial activity against Acinetobacter baumanii ATCC 19606 after 18 to 22 hrs in absence of colistin by broth microdilution method; assay type: functional; details: ATCC 19606 = CIP 70.34 = JCM 6841; outline: as §6
[22] = system: Enterococcus faecalis; test: Synergistic antimicrobial activity against Enterococcus faecalis ATCC 49533 after 20 hrs in presence of ciprofloxacin by checkerboard assay; assay type: functional; outline: as §7
[23] = system: Enterococcus faecalis; test: Antibacterial activity against Enterococcus faecalis ATCC 31975 at 4 to 8 times MIC after 48 hrs by broth microdillution method; assay type: functional
Outline: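 Single-step resistance selection. Cultures of 5 × 10^8 to 5 × 10^10 CFU/mL spread on TSA containing compound at 2×, 4× or 8× MIC and incubated aerobically at 37 °C for 48 h. Colony MICs rechecked by broth microdilution. Frequency calculated as resistant colonies per inoculum.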

[24] = system: Enterococcus faecalis; test: Antibacterial activity against vancomycin-resistant Enterococcus faecalis ATCC 51299 assessed as ratio of MIC after and before 11 serial passages measured after 18 hrs by broth microdillution method; assay type: functional; outline: as §4
[25] = system: Enterococcus faecalis; test: Antibacterial activity against vancomycin-resistant Enterococcus faecalis ATCC 51299 assessed as ratio of MIC after and before 6 serial passages measured after 18 hrs by broth microdillution method; assay type: functional; outline: as §4
[26] = system: Escherichia coli; test: Antibacterial activity against Escherichia coli O157:H7 ATCC 35150 after 18 to 22 hrs in absence of colistin by broth microdilution method; assay type: functional
[27] = system: Staphylococcus aureus; test: Antibacterial against Methicillin-Resistant Staphylococcus aureus after 18 to 20 hrs by broth microdilution method; assay type: functional
[28] = system: Pseudomonas aeruginosa; test: Antibacterial activity against Pseudomonas aeruginosa ATCC 15442 after 18 to 22 hrs in absence of colistin by broth microdilution method; assay type: functional
[29] = system: Acinetobacter baumannii; test: Antibacterial activity against Acinetobacter baumanii ATCC 19606 after 18 to 22 hrs in presence of 1/4 times MIC colistin by broth microdilution method; assay type: functional; details: ATCC 19606 = CIP 70.34 = JCM 6841; outline: as §6
[30] = system: HRT-18 cell line; test: Cytotoxicity against human HRT18 cells assessed as reduction in cell viability at 20 ug/ml after 24 hrs by MTS assay; assay type: cell-based; details: hrt-18, 24 h; outline: as §8
[31] = system: HRT-18 cell line; test: Cytotoxicity against human HRT18 cells assessed as reduction in cell viability at 40 ug/ml after 24 hrs by MTS assay; assay type: cell-based; details: hrt-18, 24 h; outline: as §8
[32] = system: Enterococcus faecium; test: Bactericidal activity against vancomycin-resistant Enterococcus faecium ATCC 700221 at 4 times MIC after 24 hrs by time-kill assay; assay type: functional; outline: as §5
[33] = system: Enterococcus faecium; test: Antibacterial activity against vancomycin-resistant Enterococcus faecium ATCC HM-968 assessed as ratio of MIC after and before 11 serial passages measured after 18 hrs by broth microdillution method; assay type: functional; outline: as §4
[34] = system: Enterococcus faecalis; test: Antibacterial activity against Enterococcus faecalis clinical isolates after 18 to 22 hrs by broth microdilution method; assay type: functional
Outline: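 CLSI broth microdilution against panels of enterococcal isolates. E. faecalis grown in TSB, E. faecium in BHI, 37 °C for 18–22 h. MIC is the lowest concentration without visible growth. MIC50 is the value inhibiting 50% of isolates in each group.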

[35] = system: Enterobacter cloacae; test: Antibacterial activity against Enterobacter cloacae BAA-1154 after 18 to 22 hrs in presence of 1/4 times MIC colistin by broth microdilution method; assay type: functional; outline: as §6
[36] = system: Pseudomonas aeruginosa; test: Antibacterial activity against Pseudomonas aeruginosa ATCC 15442 after 18 to 22 hrs in presence of 1/4 times MIC colistin by broth microdilution method; assay type: functional; outline: as §6
[37] = system: Klebsiella pneumoniae; test: Antibacterial activity against Klebsiella pneumoniae BAA-1706 after 18 to 22 hrs in presence of 1/4 times MIC colistin by broth microdilution method; assay type: functional; outline: as §6
[38] = system: Enterobacter cloacae; test: Antibacterial activity against Enterobacter cloacae BAA-1154 after 18 to 22 hrs in absence of colistin by broth microdilution method; assay type: functional

## CC(=O)NC[C@H]1CN(c2ccc(N3CCOCC3)c(F)c2)C(=O)O1 [LINEZOLID]
[1]
  Ratio: 1
[2]
  MBC50: 64 µg/mL (≈ 190 µM)
[3]
  MIC: 8 µg/mL (≈ 23.7 µM)
[4]
  MBC50: 64 µg/mL (≈ 190 µM)
[5]
  MIC50: 2 µg/mL (≈ 5.93 µM)
[6]
  Activity: Non-Toxic
[7]
  Ratio: >4
[8]
  MIC: 0.5 µg/mL (≈ 1.48 µM)
[9]
  MBC50: 16 µg/mL (≈ 47.4 µM)
[10]
  MBC50: 128 µg/mL (≈ 379 µM)
[11]
  Activity: Active
[12]
  Ratio: >4
[13]
  Activity: Active
[14]
  Activity: Active
[15]
  MIC: > 128 µg/mL

## C/C(=N\NC(=N)N)c1sc(-c2ccc(-c3ccccc3)cc2)nc1C
[2]
  MBC50: 16 µg/mL (≈ 45.8 µM)
[16]
  Ratio: >4
[17]
  Activity: Active
[18]
  fractional inhibitory concentration index (FICI): 0.63 - 1
[3]
  MIC: 4 µg/mL (≈ 11.4 µM)
[19]
  MIC: > 128 µg/mL
[20]
  Activity: Non-Toxic
[21]
  MIC: 8 µg/mL (≈ 22.9 µM)
[22]
  fractional inhibitory concentration index (FICI): 0.63 - 1
[5]
  MIC50: 8 µg/mL (≈ 22.9 µM)
[23]
  Activity: Active
[8]
  MIC: 0.5 µg/mL (≈ 1.43 µM)
[24]
  Ratio: 2
[25]
  Ratio: 1
[26]
  MIC: > 128 µg/mL
[9]
  MBC50: 16 µg/mL (≈ 45.8 µM)
[27]
  MIC: 1.3 to 5.6 µg/mL (≈ 3.72 to 16 µM)
[28]
  MIC: > 128 µg/mL
[29]
  MIC: 1 µg/mL
[30]
  Activity: Non-Toxic
[31]
  Activity: Toxic
[10]
  MBC50: 16 µg/mL (≈ 45.8 µM)
[32]
  Activity: inactive
[33]
  Ratio: 1
[34]
  MIC50: 8 µg/mL (≈ 22.9 µM)
[13]
  Activity: Active
[35]
  MIC: 1 µg/mL
[36]
  MIC: 1 µg/mL
[37]
  MIC: 2 µg/mL
[38]
  MIC: > 128 µg/mL

Reference: ChEMBL document CHEMBL4028805, “Phenylthiazole Antibacterial Agents Targeting Cell Wall Synthesis Exhibit Potent Activity in Vitro and in Vivo against Vancomycin-Resistant Enterococci” (J Med Chem, 2017)
